We go through three molecules from ChEMBL document CHEMBL4118256, “Second Generation of Mannich Base-Type Derivatives with in Vivo Activity against Trypanosoma cruzi” (J Med Chem, 2018).

Data set [1] deals with Mus musculus. Put plainly: Nephrotoxicity in Balb/c mouse infected with Trypanosoma cruzi MHOM/Pe/2011/Arequipa DTU 5 trypamastigotes assessed as increase in urea level in serum at […], po once daily for 5 consecutive days starting from day 75 post infection measured on day 81 post infection by biochemical analysis relative to control. The format is toxicity, organism-based. Particulars: in vivo.

Data set [2] relates to Trypanosoma cruzi. Put plainly: Antitrypanosomal activity against Trypanosoma cruzi MHOM/Pe/2011/Arequipa DTU 5 epimastigotes assessed as effect on parasite glycolytic pathway by measuring decrease in succinate excretion at IC25 after 72 hrs by 1H NMR method. The format is functional, organism-based. An outline of the steps: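 Arequipa epimastigotes exposed at IC25 for 72 h alongside an untreated control. Excreted catabolites were analysed by 1H NMR, and each peak is reported as % variation versus the control. Three separate determinations.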

Data set [3] relates to Trypanosoma cruzi. The data set is described as follows: Antitrypanosomal activity against Trypanosoma cruzi MHOM/Pe/2011/Arequipa DTU 5 trypamastigotes infected in Balb/c mouse assessed as reduction in parasitaemia reactivation in bone marrow tissue at 100 mg/kg, po pretreated once daily for 5 consecutive days starting from day 75 post infection followed by cyclophosphamide-induced immunosuppression on day 100 post infection every 4 days for a maximum of 3 doses measured on day 127 post infection by PCR method. The format is functional. Also noted: scale not given: the % may be the effect or the level left. An outline of the steps: (§1)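 Necropsy on day 127 pi after oral treatment and cyclophosphamide immunosuppression. Tissue DNA was amplified by PCR targeting the ~300 bp T. cruzi SOD gene, 200 nM each primer, 30 cycles with 55.5 °C annealing. Products run on 2 % agarose; positive organs counted out of six mice.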

Data set [4] concerns Mus musculus. The data set is described as follows: Nephrotoxicity in Balb/c mouse infected with Trypanosoma cruzi MHOM/Pe/2011/Arequipa DTU 5 trypamastigotes assessed as change in urea level in serum at […], po once daily for 5 consecutive days starting from day 75 post infection measured on day 127 post infection by biochemical analysis relative to control. The class given is toxicity, organism-based. Particulars: in vivo.

The test system of data set [5] is Mus musculus. Put plainly: Cardiotoxicity in Balb/c mouse infected with Trypanosoma cruzi MHOM/Pe/2011/Arequipa DTU 5 trypamastigotes assessed as decrease in ratio of creatine kinase in muscle to brain at 100 mg/kg, po once daily for 5 consecutive days starting from day 75 post infection measured on day 127 post infection by biochemical analysis relative to control. The class given is toxicity, organism-based. Set-up: scale not given: the % may be the effect or the level left. To be noted: in vivo.

For data set [6], the system named is Mus musculus. The data set is described as follows: Toxicity in Balb/c mouse assessed as death at 20 mg/kg, po once daily for 5 consecutive days starting from day 10 post infection. Particulars: in vivo. The format is organism-based. An outline of the steps:
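Female BALB/c mice (8-10 weeks, 20-25 g), groups of six, infected i.p. with 5 x 10^5 Arequipa bloodstream trypomastigotes. Dosing was oral, 20 mg·kg-1 per day for 5 days, given as a 2 mg·mL-1 suspension in 5% DMSO/0.5% hydroxypropyl methylcellulose. Treatment started day 10 pi (acute phase) or day 75 pi (chronic phase). Deaths and body-mass loss were monitored during and after treatment.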

The test system of data set [7] is Trypanosoma cruzi. The data set is described as follows: Antitrypanosomal activity against Trypanosoma cruzi MHOM/Pe/2011/Arequipa DTU 5 trypamastigotes infected in Balb/c mouse assessed as reduction in parasitaemia reactivation in adipose tissue at 20 mg/kg, po pretreated once daily for 5 consecutive days starting from day 75 post infection followed by cyclophosphamide-induced immunosuppression on day 100 post infection every 4 days for a maximum of 3 doses measured on day 127 post infection by PCR method. The format is functional. Also noted: scale not given: the % may be the effect or the level left. To be noted: pooled result: one value given for 9 cell lines, strains, targets or settings. An outline of the steps: as §1

The test system of data set [8] is Trypanosoma cruzi. The data set is described as follows: Antitrypanosomal activity against Trypanosoma cruzi MHOM/Pe/2011/Arequipa DTU 5 trypamastigotes infected in Balb/c mouse assessed as reduction in parasitaemia reactivation in brain tissue at 20 mg/kg, po pretreated once daily for 5 consecutive days starting from day 10 post infection followed by cyclophosphamide-induced immunosuppression on day 100 post infection every 4 days for a maximum of 3 doses measured on day 127 post infection by PCR method. Also noted: scale not given: the % may be the effect or the level left. The class given is functional. In short, it runs like this:
as §1

Data set [9] has as its system Trypanosoma cruzi. Put plainly: Antitrypanosomal activity against Trypanosoma cruzi MHOM/Pe/2011/Arequipa DTU 5 trypamastigotes infected in Balb/c mouse assessed as reduction in parasitaemia reactivation in stomach tissue at 20 mg/kg, po pretreated once daily for 5 consecutive days starting from day 10 post infection followed by cyclophosphamide-induced immunosuppression on day 100 post infection every 4 days for a maximum of 3 doses measured on day 127 post infection by PCR method. The class given is functional. Also noted: scale not given: the % may be the effect or the level left.

Data set [10] deals with Trypanosoma cruzi. The data set is described as follows: Antitrypanosomal activity against Trypanosoma cruzi MHOM/Pe/2011/Arequipa DTU 5 trypamastigotes infected in Balb/c mouse assessed as reduction in Ig-G level in serum at 20 mg/kg, po once daily for 5 consecutive days starting from day 10 post infection measured on day 16 post infection by ELISA. The class given is functional, organism-based. An outline of the steps: (§2)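 Female BALB/c mice (8-10 weeks, 20-25 g), six per group, infected i.p. with 5 x 10^5 Arequipa bloodstream trypomastigotes. Compound was given orally once daily for 5 days from day 10 or day 75 pi, at 20 mg·kg-1 per day in 5 % DMSO/0.5 % HPMC. Anti-T. cruzi IgG in serum was measured by ELISA with Fe-SOD antigen, read as OD 490 nm.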

For data set [11], the system named is Trypanosoma cruzi. The data set is described as follows: Antitrypanosomal activity against Trypanosoma cruzi MHOM/Pe/2011/Arequipa DTU 5 trypamastigotes infected in Balb/c mouse assessed as reduction in Ig-G level in serum at 20 mg/kg, po pretreated once daily for 5 consecutive days starting from day 10 post infection followed by cyclophosphamide-induced immunosuppression on day 100 post infection every 4 days for a maximum of 3 doses measured on day 127 post infection by ELISA. The class given is functional, organism-based. An outline of the steps: as §2

For data set [12], the system named is Trypanosoma cruzi. The data set is described as follows: Antitrypanosomal activity against Trypanosoma cruzi MHOM/Pe/2011/Arequipa DTU 5 trypamastigotes infected in Balb/c mouse assessed as reduction in Ig-G level in serum at 20 mg/kg, po once daily for 5 consecutive days starting from day 75 post infection measured on day 81 post infection by ELISA. The class given is functional, organism-based. In short, it runs like this:
as §2

In data set [13] the test system is Trypanosoma cruzi. The data set is described as follows: Antitrypanosomal activity against Trypanosoma cruzi MHOM/Pe/2011/Arequipa DTU 5 trypamastigotes infected in Balb/c mouse assessed as reduction in splenomegaly at 20 mg/kg, po once daily for 5 consecutive days starting from day 75 post infection measured on day 127 post infection relative to control. The class given is functional, organism-based.

Data set [14] concerns Mus musculus. Put plainly: Nephrotoxicity in Balb/c mouse infected with Trypanosoma cruzi MHOM/Pe/2011/Arequipa DTU 5 trypamastigotes assessed as decrease in urea level in serum at 20 mg/kg, po once daily for 5 consecutive days starting from day 75 post infection measured on day 127 post infection by biochemical analysis relative to control. The format is toxicity, organism-based. Set-up: scale not given: the % may be the effect or the level left. To be noted: in vivo.

Data set [15] has as its system Mus musculus. The data set is described as follows: Cardiotoxicity in Balb/c mouse infected with Trypanosoma cruzi MHOM/Pe/2011/Arequipa DTU 5 trypamastigotes assessed as change in ratio of creatine kinase in muscle to brain at 20 mg/kg, po once daily for 5 consecutive days starting from day 10 post infection measured on day 16 post infection by biochemical analysis relative to control. The class given is toxicity, organism-based. Particulars: in vivo. In short, it runs like this: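 Serum clinical chemistry in Arequipa-infected female BALB/c mice. Oral 20 mg·kg-1 per day for 5 days, started day 10 or day 75 pi. Samples taken at day 16 pi or day 81 pi, and on necropsy day. Markers: CK-MB and LDH (U/L), AST, ALT and alkaline phosphatase (U/L), total bilirubin. Results scored relative to infected untreated controls; uninfected reference n = 15.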

For data set [16], the system named is Mus musculus. The data set is described as follows: Hepatotoxicity in Balb/c mouse infected with Trypanosoma cruzi MHOM/Pe/2011/Arequipa DTU 5 trypamastigotes assessed as increase in ratio of serum ALT to GPT level at 20 mg/kg, po once daily for 5 consecutive days starting from day 75 post infection measured on day 81 post infection by biochemical analysis relative to control. The format is toxicity, organism-based. Particulars: in vivo.

Structures are written as SMILES. Calls of active or inactive are those of the source. The calls are words filed in the database; no cut-off is given here.

In the case of `COc1ccc(C(=O)CCN2CCN(c3ccc(F)cc3)CC2)cc1`, the Activity entry in the data set on Mus musculus [1] is “<= 30%”. For the same molecule, the outcome with Trypanosoma cruzi [2] was Active.
For `COc1ccc(C(=O)CCN2CCN(c3ccc(Cl)cc3)CC2)cc1`, the Activity with Trypanosoma cruzi [3] is 78%; in the data set with Mus musculus [4], under 10%; with Mus musculus [5] it was “<= 10%”.
On to `O=C(Cn1ccnc1[N+](=O)[O-])NCc1ccccc1` [BENZNIDAZOLE], for which the Activity result with Mus musculus [6] was “Non-Toxic”; with Trypanosoma cruzi [7], 55%; with Trypanosoma cruzi [8] it was 33%; in the data set on Trypanosoma cruzi [9] it was 33%; in the data set on Mus musculus [14], “<= 30%”; with Mus musculus [15], under 10%. The Activity result in the data set on Mus musculus [16] is “<= 20%”. Also, the outcome in the data set on Trypanosoma cruzi [10], with Trypanosoma cruzi [11] and in the data set on Trypanosoma cruzi [13] was Active. Besides, the result in the data set with Trypanosoma cruzi [12] was inactive.
